Test results reported in ChEMBL document CHEMBL2021842, “COMPARE analysis of the toxicity of an iminoquinone derivative of the imidazo[5,4-f]benzimidazoles with NAD(P)H:quinone oxidoreductase 1 (NQO1) activity and computational docking of quinones as NQO1 substrates” (Bioorg Med Chem, 2012).

Tests used:
DU-145 = assay: Cytotoxicity against human DU145 cells assessed as reduction in mean cell viability after 72 hrs by MTT assay; type: functional, cell-based; conditions: DU-145, 72 h
Outline: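 DU-145 prostate cells in RPMI-1640 with 10% heat-inactivated FBS, penicillin–streptomycin and 2 mM L-glutamine. Seeded at 2000 cells/well and left 24 h to adhere. Compound added in ethanol (1% final) for 72 h at 37 °C, 5% CO₂, with ethanol-only controls. Formazan dissolved in DMSO and read at 550 nm (690 nm reference). IC₅₀ derived by nonlinear regression of viability versus vehicle.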

HeLa = assay: Cytotoxicity against human HeLa cells assessed as reduction in mean cell viability after 72 hrs by MTT assay; type: functional, cell-based
Outline: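 HeLa-CCL-2 cells in DMEM with 10% heat-inactivated FBS, 2 mM L-glutamine and nonessential amino acids. Plated at 1000 cells/well with 24 h adherence. Treated in ethanol (1% final) for 72 h at 37 °C under 5% CO₂, with ethanol controls. Absorbance of DMSO-dissolved formazan at 550 nm, 690 nm reference. IC₅₀ by nonlinear regression of percent viability.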

[1] = Cytotoxicity against human GM00637 cells assessed as reduction in mean cell viability after 72 hrs by MTT assay; type: cell-based; conditions: GM00637, 72 h
Outline: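 SV40-transformed normal skin fibroblasts (GM00637) in MEM Eagle–Earle BSS with 15% heat-inactivated FBS, 2 mM L-glutamine, 2× amino acids and vitamins. Seeded at 10,000 cells/well and left 24 h to adhere. Ethanol-delivered compound (1% final) for 72 h at 37 °C, 5% CO₂. MTT formazan in DMSO read at 550/690 nm. Viability relative to vehicle; IC₅₀ by nonlinear regression.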

In the case of `O=C1c2nc3n(c2C(=O)c2nc4n(c21)CCCCC4)CCCCC3`, the IC50 (DU-145) is reported as 4460 nM, the IC50 (HeLa) is reported as 1780 nM and the IC50 [1] is reported as greater than 5000 nM.
Compound `CO[C@@]12[C@H](COC(N)=O)C3=C(C(=O)C(C)=C(N)C3=O)N1C[C@@H]1N[C@@H]12` [MITOMYCIN] has an IC50 [1] of 460 nM.
With `CCCCn1cnc2c1C(=O)c1ncn(CCCC)c1C2=O` the IC50 (DU-145) was 1340 nM, the IC50 (HeLa) was 440 nM and the IC50 [1] was 1050 nM.
Work on `O=C1c2nc3n(c2C(=O)c2nc4n(c21)CCCC4)CCC3` yielded an IC50 (DU-145) of 790 nM, an IC50 (HeLa) of 950 nM and an IC50 [1] of 1270 nM.
